According to ChEMBL document CHEMBL4000211, “Discovery of novel polycyclic spiro-fused carbocyclicoxindole-based anticancer agents” (Eur J Med Chem, 2017):
Active and inactive are the calls of the source. The calls are words filed in the database; no cut-off is given here.

Assays:
[1] = system: HCT-116; test: Antiproliferative activity against human HCT116 cells after 48 hrs by MTT assay; assay type: functional, cell-based; details: HCT-116, 48 h
Outline: (§1)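 Cells seeded at 3×10³/well and grown 24 h, then exposed 48 h to six final concentrations, twofold steps down from 30. MTT (5 mg/mL) was added for 2–4 h at 37 °C. Supernatant was removed, formazan dissolved in DMSO, and OD read at 570 nm. Results are given as IC50, or as percent inhibition where IC50 exceeds the top concentration. At least three runs.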

[2] = system: HCT-116; test: Induction of apoptosis in human HCT116 cells assessed as early apoptotic cells at 10 uM after 48 hrs by annexin V-FITC/propidium iodide staining-based flow cytometric method (reference value: 1.6%); assay type: functional
[3] = system: A2780S; test: Antiproliferative activity against human A2780S cells at 7.5 uM after 48 hrs by MTT assay relative to control; assay type: functional; outline: as §1
[4] = system: HCT-116; test: Cell cycle arrest in human HCT116 cells assessed as accumulation at G2 phase at 10 uM after 24 hrs by propidium iodide staining-based flow cytometric method (reference value: 26.10%); assay type: functional
[5] = system: HCT-116; test: Induction of apoptosis in human HCT116 cells assessed as late apoptotic cells at 12.5 uM after 24 hrs by annexin V-FITC/propidium iodide staining-based flow cytometric method (reference value: 2.77%); assay type: functional
[6] = system: HCT-116; test: Induction of apoptosis in human HCT116 cells assessed as viable cells at 10 uM after 48 hrs by annexin V-FITC/propidium iodide staining-based flow cytometric method (reference value: 95.05%); assay type: functional; details: HCT-116, 48 h, read-out: Activity
Outline: (§2)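 HCT116 cells seeded at 1×10⁶ cells/mL in 6-well plates for 24 h, then exposed to 0, 7.5, 10 or 12.5 μM for a further 24 h or 48 h. Cells washed twice in PBS, then stained with Annexin V-FITC plus PI (100 μg/mL stock) in binding buffer (10 mM HEPES, pH 7.4, 2.5 mM CaCl₂) for 30 min at room temperature in the dark. Early and late apoptotic fractions gated by flow cytometry.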

[7] = system: HCT-116; test: Induction of apoptosis in human HCT116 cells assessed as early apoptotic cells at 7.5 uM after 48 hrs by annexin V-FITC/propidium iodide staining-based flow cytometric method (reference value: 1.6%); assay type: functional
[8] = system: BGC-823; test: Antiproliferative activity against human BGC823 cells after 48 hrs by MTT assay; assay type: functional, cell-based; details: BGC-823, 48 h; outline: as §1
[9] = system: HCT-116; test: Induction of apoptosis in human HCT116 cells assessed as reduction in cell volume at 7.5 to 12.5 uM after 24 hrs by Hoechst 33342 staining-based fluorescence microscopic method; assay type: functional
Outline: (§3)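 HCT116 cells (1×10⁵/well) cultured 24 h, then exposed to 0, 7.5, 10 or 12.5 μM (final) for 24 h. Rinsed in PBS, fixed in 75% ethanol and checked by inverted microscopy. Then stained with Hoechst 33342 (2 μg/mL in PBS) and scored for apoptotic nuclear morphology under fluorescence microscopy.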

[10] = system: A2780/Taxol; test: Antiproliferative activity against human A2780T cells after 48 hrs by MTT assay; assay type: functional, cell-based; outline: as §1
[11] = system: HCT-116; test: Cell cycle arrest in human HCT116 cells assessed as accumulation at sub G1 phase at 10 uM after 24 hrs by propidium iodide staining-based flow cytometric method (reference value: 1.73%); assay type: functional
[12] = system: HCT-116; test: Induction of apoptosis in human HCT116 cells assessed as nuclear condensation at 7.5 to 12.5 uM after 24 hrs by Hoechst 33342 staining-based fluorescence microscopic method; assay type: functional, cell-based; outline: as §3
[13] = system: HCT-116; test: Cell cycle arrest in human HCT116 cells assessed as accumulation at S phase at 7.5 uM after 48 hrs by propidium iodide staining-based flow cytometric method (reference value: 34.83%); assay type: functional
[14] = system: MCF7; test: Antiproliferative activity against human MCF7 cells after 48 hrs by MTT assay; assay type: functional, cell-based; details: MCF7, 48 h; outline: as §1
[15] = system: A2780S; test: Antiproliferative activity against human A2780S cells at 15 uM after 48 hrs by MTT assay relative to control; assay type: functional; outline: as §1
[16] = system: A2780S; test: Antiproliferative activity against human A2780S cells at 30 uM after 48 hrs by MTT assay relative to control; assay type: functional; outline: as §1
[17] = molecular target: E3 ubiquitin-protein ligase Mdm2 (Homo sapiens) (UniProt Q00987); test: Inhibition of MDM2-mediated p53 degradation in human HCT116 cells assessed as increase in MDM2 levels at 7.5 to 12.5 uM after 24 hrs by Western blot method; assay type: cell-based
Chain of E3 ubiquitin-protein ligase Mdm2 (Homo sapiens) (Q00987 whole entry, looked up): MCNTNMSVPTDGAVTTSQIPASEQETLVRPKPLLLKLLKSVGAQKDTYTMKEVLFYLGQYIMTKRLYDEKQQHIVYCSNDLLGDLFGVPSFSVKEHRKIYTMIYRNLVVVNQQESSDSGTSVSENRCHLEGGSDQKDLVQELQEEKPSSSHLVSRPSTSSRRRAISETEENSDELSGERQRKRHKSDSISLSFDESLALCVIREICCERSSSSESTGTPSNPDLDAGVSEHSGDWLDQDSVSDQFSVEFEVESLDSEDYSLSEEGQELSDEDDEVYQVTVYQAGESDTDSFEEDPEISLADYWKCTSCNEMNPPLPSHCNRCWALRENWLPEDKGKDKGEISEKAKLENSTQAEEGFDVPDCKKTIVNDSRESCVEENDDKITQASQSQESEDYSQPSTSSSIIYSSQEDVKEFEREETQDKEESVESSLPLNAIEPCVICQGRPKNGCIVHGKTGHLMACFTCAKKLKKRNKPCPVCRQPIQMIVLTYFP
Outline: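 Treated HCT116 cells lysed on ice in RIPA buffer with 1% protease inhibitor cocktail. Lysates cleared at 13000 g for 20 min at 4 °C and protein measured by BCA. Equal protein amounts run on SDS-PAGE, transferred to PVDF and probed with primary then HRP secondary antibodies. Bands detected by enhanced chemiluminescence; 24 h treatment.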

[18] = system: HCT-116; test: Cell cycle arrest in human HCT116 cells assessed as accumulation at G2 phase at 10 uM after 48 hrs by propidium iodide staining-based flow cytometric method (reference value: 31.27%); assay type: functional
[19] = system: HCT-116; test: Cell cycle arrest in human HCT116 cells assessed as accumulation at sub G1 phase at 7.5 uM after 24 hrs by propidium iodide staining-based flow cytometric method (reference value: 1.73%); assay type: functional
[20] = system: HCT-116; test: Cell cycle arrest in human HCT116 cells assessed as accumulation at sub G1 phase at 12.5 uM after 48 hrs by propidium iodide staining-based flow cytometric method (reference value: 0.86%); assay type: functional
[21] = system: HCT-116; test: Induction of apoptosis in human HCT116 cells assessed as late apoptotic cells at 10 uM after 24 hrs by annexin V-FITC/propidium iodide staining-based flow cytometric method (reference value: 2.77%); assay type: functional
[22] = system: HCT-116; test: Induction of apoptosis in human HCT116 cells assessed as late apoptotic cells at 10 uM after 48 hrs by annexin V-FITC/propidium iodide staining-based flow cytometric method (reference value: 1.06%); assay type: functional
[23] = system: HCT-116; test: Cell cycle arrest in human HCT116 cells assessed as accumulation at G1 phase at 10 uM after 48 hrs by propidium iodide staining-based flow cytometric method (reference value: 40.75%); assay type: functional
[24] = system: HCT-116; test: Induction of apoptosis in human HCT116 cells assessed as viable cells at 12.5 uM after 24 hrs by annexin V-FITC/propidium iodide staining-based flow cytometric method (reference value: 93.48%); assay type: functional; details: HCT-116, 24 h, read-out: Activity; outline: as §2
[25] = system: HCT-116; test: Cell cycle arrest in human HCT116 cells assessed as accumulation at G1 phase at 10 uM after 24 hrs by propidium iodide staining-based flow cytometric method (reference value: 43.79%); assay type: functional
[26] = system: HCT-116; test: Cell cycle arrest in human HCT116 cells assessed as accumulation at sub G1 phase at 12.5 uM after 24 hrs by propidium iodide staining-based flow cytometric method (reference value: 1.73%); assay type: functional
[27] = system: HCT-116; test: Cell cycle arrest in human HCT116 cells assessed as accumulation at G1 phase at 7.5 uM after 48 hrs by propidium iodide staining-based flow cytometric method (reference value: 40.75%); assay type: functional
[28] = system: A2780S; test: Antiproliferative activity against human A2780S cells after 48 hrs by MTT assay; assay type: functional, cell-based; outline: as §1
[29] = system: HCT-116; test: Induction of apoptosis in human HCT116 cells assessed as early apoptotic cells at 10 uM after 24 hrs by annexin V-FITC/propidium iodide staining-based flow cytometric method (reference value: 1.9%); assay type: functional

IC50 [1]: 8.6 µM | IC50 [8]: > 30 µM | IC50 [10]: 23.4 µM | IC50 [14]: 16.2 µM | inhibition [17]: Active | IC50 [28]: 7.91 µM
Compound: C[C@@H]1Oc2ccc3ccccc3c2[C@@H]2[C@@H]1C=C(C=O)[C@@H](C)[C@]21C(=O)Nc2ccccc21
Activity [2]: 27.48% | inhibition at 7.5 µM [3]: 50 to 58.1% | Activity [4]: 21.05% | Activity [5]: 17.98% | viability at 10 µM [6]: 61.5% | Activity [7]: 4.18% | Activity [9]: Active | Activity [11]: 15.92% | Activity [12]: Active | Activity [13]: 23.94% | inhibition at 15 µM [15]: 61.7 to 72.4% | inhibition at 30 µM [16]: 83.8 to 85.1% | Activity [18]: 18.42% | Activity [19]: 3.18% | Activity [20]: 64.26% | Activity [21]: 10.13% | Activity [22]: 8.18% | Activity [23]: 82.32% | viability at 12.5 µM [24]: 46.6% | Activity [25]: 75.18% | Activity [26]: 37.03% | Activity [27]: 49.85% | Activity [29]: 11.32%
